Assay results taken from ChEMBL document CHEMBL4316619 (Bioorg Med Chem Lett, 2019).
pEC50: −log10 of the molar value. Activity calls are given as the source filed them. No cut-off for these calls is given here.

What was measured:
[1] = Cytotoxicity against MDCK cells assessed as reduction in cell viability measured on day 5 by Celltiter-Glo luminescence assay; format: cell-based, Canis lupus familiaris; details: dog, MDCK cells
Summary of the method: (§1)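 MDCK cells were infected with seasonal influenza A strains through NIAID resources and scored for protection from virus-induced cell death. Compounds were tested at four concentrations (0.8, 4, 20, 100 μM). EC50/EC90 (reduction of viral cell death) and CC50 (reduction of cell viability) were derived in μM, and SI50 = CC50/EC50.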

[2] = system: MDCK; experiment: Cytotoxicity against MDCK cells assessed as reduction in cell viability measured after 48 hrs by CellTiter Glo assay; format: cell-based, Canis lupus familiaris; details: dog
Summary of the method: (§2)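 MDCK cells were incubated with compound under the conditions of the 48 h replication assay. Cytotoxicity was read with the CellTiter-Glo ATP viability assay. Follow-up viability testing used 5, 10, 50 and 100 μM.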

[3] = system: MDCK; experiment: Cytotoxicity against MDCK cells assessed as reduction in cell viability up to 100 uM measured after 48 hrs by CellTiter Glo assay; format: cell-based, Canis lupus familiaris; details: dog; summary of the method: as §2
[4] = system: Influenza A virus; experiment: Antiviral activity against Influenza A virus A/PR/8/34 (H1N1) infected in MDCK cells assessed as fold reduction in virus titer at 10 uM measured after 48 hrs by hemagglutination assay relative to control; format: functional, A/Puerto Rico/8/1934(H1N1)
Summary of the method: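 MDCK cells were infected with A/PR/8/34 (H1N1) at MOI 0.1 and incubated with compound for 48 h. Supernatant virus was then quantified by hemagglutination assay and standard TCID50 analysis. The single-concentration screen used 10 μM and reports fold reduction in titer. Dose-response runs used triplicate cultures, with percent titer decrease back-calculated from TCID50.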

[5] = Drug level in C57BL/6 mouse plasma at 30 mg/kg, ip measured at 2 hrs; format: ADME, organism-based
Summary of the method: (§3)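 Male C57BL/6 mice, single intraperitoneal 30 mg/kg dose, N=3. Plasma, liver and lung concentrations followed over time to give concentration-time profiles, from which Tmax, Cmax, terminal t1/2, AUClast and AUCINF were derived.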

[6] = Terminal half life in C57BL/6 mouse plasma at 30 mg/kg, ip; format: ADME, organism-based; details: mouse, in vivo; summary of the method: as §3
[7] = system: Influenza A virus H3N2; experiment: Antiviral activity against Influenza A virus (A/Brisbane/10/2007(H3N2)) infected in MDCK cells assessed as reduction in virus-induced cytopathic effect measured on day 5 by Celltiter-Glo luminescence assay; format: functional, organism-based; details: 120 h; summary of the method: as §1
[8] = Stability of the compound in mouse liver microsomes assessed as parent compound remaining measured immediately; format: ADME, Microsome; details: read-out: Stability
Summary of the method: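 Mouse liver microsomes; percent parent compound remaining measured at 0, 15 and 30 min.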

[9] = Apparent permeability across apical to basolateral side in human Caco2 cells measured after 2 hrs; format: ADME, cell-based; details: caco-2, 2 h
Summary of the method: (§4)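 Permeability was measured across Caco-2 monolayers in both directions, apical to basolateral and basolateral to apical. […] Runs were done with and without 3% BSA, and mass recovery (%) was reported for each direction. Efflux ratio = Papp B→A / Papp A→B.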

[10] = Apparent permeability across basolateral to apical side in human Caco2 cells measured after 2 hrs; format: ADME, cell-based; details: caco-2, 2 h; summary of the method: as §4
[11] = Drug level in C57BL/6 mouse plasma at 30 mg/kg, ip measured at 48 hrs; format: ADME, organism-based; summary of the method: as §3
[12] = Drug level in C57BL/6 mouse plasma at 30 mg/kg, ip measured at 4 hrs; format: ADME, organism-based; summary of the method: as §3
[13] = Drug level in C57BL/6 mouse lung at 30 mg/kg, ip measured at 48 hrs; format: ADME, organism-based; details: in vivo
Summary of the method: (§5)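 Male C57BL/6 mice received a single intraperitoneal dose of 30 mg/kg (N=3). Compound concentrations were followed over time in plasma, liver and lung. Tmax, Cmax, terminal t1/2, AUClast and AUCINF were derived from the mean concentration-time profiles.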

[14] = Drug level in C57BL/6 mouse liver at 30 mg/kg, ip measured at 4 hrs; format: ADME, organism-based; details: in vivo; summary of the method: as §5
[15] = Drug level in C57BL/6 mouse liver at 30 mg/kg, ip measured at 3 hrs; format: ADME, organism-based; details: in vivo; summary of the method: as §5
[16] = AUClast in C57BL/6 mouse lung at 30 mg/kg, ip; format: ADME, organism-based; parameters: dose 30 mg/kg, route intraperitoneal, time 0 - last; summary of the method: as §5
[17] = Drug level in C57BL/6 mouse plasma at 30 mg/kg, ip measured at 8 hrs; format: ADME, organism-based; summary of the method: as §3
[18] = Drug level in C57BL/6 mouse plasma at 30 mg/kg, ip measured at 3 hrs; format: ADME, organism-based; summary of the method: as §3
[19] = Drug level in C57BL/6 mouse plasma at 30 mg/kg, ip measured at 1 hrs; format: ADME, organism-based; summary of the method: as §3
[20] = Drug level in C57BL/6 mouse liver at 30 mg/kg, ip measured at 12 hrs; format: ADME, organism-based; details: in vivo; summary of the method: as §5
[21] = Terminal half life in C57BL/6 mouse lung at 30 mg/kg, ip; format: ADME, organism-based; details: read-out: beta t1/2 (converted); summary of the method: as §3
[22] = Apparent permeability across basolateral to apical side in human Caco2 cells assessed as drug recovery in presence of 3% BSA; format: ADME, cell-based; details: caco-2; summary of the method: as §4
[23] = biological target: Luciferin 4-monooxygenase (Photinus pyralis) (UniProt P08659); experiment: Effect on firefly luciferase activity expressed in 293 cells at 50 uM by luminescence assay; format: cell-based
[24] = Drug level in C57BL/6 mouse lung at 30 mg/kg, ip measured at 3 hrs; format: ADME, organism-based; details: in vivo; summary of the method: as §5
[25] = system: Influenza A virus; experiment: Effect on NS1 protein expression in Influenza A virus A/PR/8/34 (H1N1) infected in MDCK cells at 20 uM by Western blot analysis; format: functional, organism-based; details: A/Puerto Rico/8/1934(H1N1)
Summary of the method: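 MDCK cells, uninfected or infected with A/PR/8/34, treated with DMSO or compound at 20 μM. NS1 protein detected by Western blot, with α-tubulin as loading control.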

[26] = Apparent permeability across basolateral to apical side in human Caco2 cells measured after 2 hrs in presence of 3% BSA; format: ADME, cell-based; details: caco-2, 2 h; summary of the method: as §4
[27] = AUC (infinity) in C57BL/6 mouse lung at 30 mg/kg, ip; format: ADME, organism-based; parameters: dose 30 mg/kg, route intraperitoneal, time infinity; summary of the method: as §5
[28] = Aqueous kinetic solubility of the compound; format: physicochemical; details: buffer
[29] = Drug level in C57BL/6 mouse lung at 30 mg/kg, ip measured at 2 hrs; format: ADME, organism-based; details: in vivo; summary of the method: as §5
[30] = Tmax in C57BL/6 mouse lung at 30 mg/kg, ip; format: ADME, organism-based; summary of the method: as §3
[31] = Drug level in C57BL/6 mouse lung at 30 mg/kg, ip measured at 1 hrs; format: ADME, organism-based; details: in vivo; summary of the method: as §5
[32] = Terminal half life in C57BL/6 mouse liver at 30 mg/kg, ip; format: ADME, organism-based; details: read-out: beta t1/2 (converted); summary of the method: as §3
[33] = Drug level in C57BL/6 mouse lung at 30 mg/kg, ip measured at 24 hrs; format: ADME, organism-based; details: in vivo; summary of the method: as §5
[34] = Drug level in C57BL/6 mouse plasma at 30 mg/kg, ip measured at 0.083 hrs; format: ADME, organism-based; summary of the method: as §5
[35] = AUC (infinity) in C57BL/6 mouse liver at 30 mg/kg, ip; format: ADME, organism-based; parameters: dose 30 mg/kg, time infinity, route intraperitoneal; summary of the method: as §5
[36] = Cmax in C57BL/6 mouse plasma at 30 mg/kg, ip; format: ADME, organism-based; parameters: dose 30 mg/kg, route intraperitoneal; details: mouse, in vivo; summary of the method: as §5
[37] = Apparent permeability across apical to basolateral side in human Caco2 cells assessed as drug recovery in presence of 3% BSA; format: ADME, cell-based; details: caco-2; summary of the method: as §4
[38] = Apparent permeability across basolateral to apical side in human Caco2 cells assessed as drug recovery; format: ADME, cell-based; details: caco-2; summary of the method: as §4
[39] = Tmax in C57BL/6 mouse liver at 30 mg/kg, ip; format: ADME, organism-based; summary of the method: as §3
[40] = Drug level in C57BL/6 mouse lung at 30 mg/kg, ip measured at 12 hrs; format: ADME, organism-based; details: in vivo; summary of the method: as §5

Luciferin 4-monooxygenase (Photinus pyralis), sequence (P08659 whole entry): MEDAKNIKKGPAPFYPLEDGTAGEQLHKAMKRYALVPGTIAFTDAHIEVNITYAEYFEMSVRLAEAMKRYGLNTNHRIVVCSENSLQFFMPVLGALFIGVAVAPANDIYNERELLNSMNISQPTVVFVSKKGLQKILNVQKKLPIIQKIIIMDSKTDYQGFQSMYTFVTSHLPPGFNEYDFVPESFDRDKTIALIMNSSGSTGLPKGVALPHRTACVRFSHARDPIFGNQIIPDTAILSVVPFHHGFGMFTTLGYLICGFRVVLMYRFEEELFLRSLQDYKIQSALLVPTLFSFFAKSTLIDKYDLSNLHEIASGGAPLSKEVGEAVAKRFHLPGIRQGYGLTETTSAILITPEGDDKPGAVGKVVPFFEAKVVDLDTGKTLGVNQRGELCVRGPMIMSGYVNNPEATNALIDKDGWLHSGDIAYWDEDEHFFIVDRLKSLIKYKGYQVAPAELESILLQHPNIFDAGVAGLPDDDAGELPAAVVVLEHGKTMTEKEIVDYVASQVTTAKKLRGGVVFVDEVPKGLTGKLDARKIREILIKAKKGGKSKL

## COc1cc(-c2ccnc3c2c(C)nn3-c2ccc(C(F)(F)F)cc2)ccc1O
[1]
  CC50 at 5 day: 19.8 to 27.8 µM
[2]
  Activity: Non-Toxic
[3]
  Activity: Non-Toxic
[4]
  fold change (FC): 128
[5]
  concentration at 2 h: 2.53 µM
[6]
  beta t1/2: 4.6 h
[7]
  pEC50: 4.77
  EC90: > 50 µM
[8]
  remaining at 0 min: 100%
[9]
  Papp: 1 nm/s
[10]
  Papp: 2.3 nm/s
[11]
  concentration at 48 h: 0.003 µM
[12]
  concentration at 4 h: 1.2 µM
[13]
  Drug uptake: 15 nmol/kg
[14]
  Drug uptake: 13997 nmol/kg
[15]
  Drug uptake: 10058 nmol/kg
[16]
  AUC(0-t): 53.9 µg·h/mL
[17]
  concentration at 8 h: 0.555 µM
[18]
  concentration at 3 h: 1.73 µM
[19]
  concentration at 1 h: 5.12 µM
[20]
  Drug uptake: 1984 nmol/kg
[21]
  half-life: 4.5 h
[22]
  Drug recovery: 81%
[23]
  Activity: inactive
[24]
  Drug uptake: 10951 nmol/kg
[25]
  Activity: inactive
[26]
  Papp: 2.7 nm/s
[27]
  AUC(0-inf): 53.9 µg·h/mL
[28]
  Kinetic_solubility: 3.1 µM
[29]
  Drug uptake: 16568 nmol/kg
[30]
  Tmax: 0.25 h
[31]
  Drug uptake: 26592 nmol/kg
[32]
  half-life: 4.7 h
[33]
  Drug uptake: 168 nmol/kg
[34]
  concentration at 0.083 h: 2.95 µM
[35]
  AUC(0-inf): 80.3 µg·h/mL
[36]
  Cmax: 2.437 µg/mL
[37]
  Drug recovery: 49%
[38]
  Drug recovery: 9%
[39]
  Tmax: 0.25 h
[40]
  Drug uptake: 1741 nmol/kg
